# Ins promoter up = MIN6 insulin promoter up-regulation; MIN6 insulin promoter-GFP reporter, high-content imaging; hits give high values; z-score at 5 µM; 190,000 tested, 0.3% active; AID 1625;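 active = z-score above 3 at 5 µM with at least 500 cells counted in the well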
# Wee1 degr inh = inhibitors of human Wee1 degradation | P30291 | HeLa Luc-Wee1K328M stability, luciferase luminescence; 100% = proteasome inhibitor MG132 effect | reporter increase, % at 5 µM | 220,000 tested, 1.2% active;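 active = activation above the mean of all tested compounds plus 3 SD, set per screening run, cut at about 8.8% in these data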;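 note: cells exposed to compound for 20 h before luminescence read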
# Target sequence (P30291 whole entry K328M): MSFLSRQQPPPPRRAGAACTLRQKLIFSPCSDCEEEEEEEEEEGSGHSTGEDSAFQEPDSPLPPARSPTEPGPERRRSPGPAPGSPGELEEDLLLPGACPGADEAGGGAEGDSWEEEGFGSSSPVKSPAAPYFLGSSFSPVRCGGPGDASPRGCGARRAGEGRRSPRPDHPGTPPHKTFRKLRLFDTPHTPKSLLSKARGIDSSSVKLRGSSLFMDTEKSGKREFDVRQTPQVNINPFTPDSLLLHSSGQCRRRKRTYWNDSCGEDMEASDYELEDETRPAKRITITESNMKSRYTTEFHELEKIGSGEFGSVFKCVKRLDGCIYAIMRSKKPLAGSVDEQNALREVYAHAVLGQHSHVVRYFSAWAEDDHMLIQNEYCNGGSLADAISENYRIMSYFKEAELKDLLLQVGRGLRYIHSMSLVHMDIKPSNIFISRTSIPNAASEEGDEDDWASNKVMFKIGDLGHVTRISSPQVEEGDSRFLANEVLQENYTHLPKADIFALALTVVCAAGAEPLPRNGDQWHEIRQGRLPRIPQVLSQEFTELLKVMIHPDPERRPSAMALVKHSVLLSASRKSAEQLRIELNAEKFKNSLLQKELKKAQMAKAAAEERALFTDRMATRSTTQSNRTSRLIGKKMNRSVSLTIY
# Autophagy mod = alters autophagy in cells | MEF GFP-LC3 puncta imaging; test concentration mostly 10 µM | calls only at 10 µM (by protocol) | 190,000 tested, 0.98% active | AID 463193;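 active = percentage of spot-positive cells more than 3 SD above its plate mean, without a fluorescence outlier flag or 80% toxicity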
# b-catenin transl = alters nuclear translocation of beta-catenin in HeLa cells; immunofluorescence imaging; nuclear translocation activity, % at 5 µM; 190,000 tested, 0.3% active; AID 1665;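 active = nuclear translocation activity above 50% at 5 µM, with a well cell count of 50 or more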;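 note: per-cell ratio of nuclear to cytoplasmic median beta-catenin stain intensity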
#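 Read-out: Nuclear/cytoplasmic beta-catenin signal ratio, % activation | Assay system: Human HeLa cell line | Times: 24 h compound exposure at 37°C, 5% CO2 | Signal: Fluorescence imaging of beta-catenin antibody stain plus DAPI | Dosing: 5 µM primary, 0.02–20 µM confirmation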
# MT stabilize HCS = stabilizes microtubules in HeLa cells; HeLa tubulin immunostaining HCS, 24 h; share of cells brighter than vehicle mean+2SD; % tubulin-high responders, % at 10 µM; 200,000 tested, 0.83% active; AID 2205;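 active = plate Z-score above 3 for both tubulin-high and condensed-nucleus cell shares, with cell loss under 80%, at 10 µM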;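 note: anti alpha tubulin signal scored within the nucleus-defined area of each cell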
# Hits are given with their value; n = inactive; u = inconclusive; x = not tested or not shown; + = active, no number. Rows were chosen to be rich in hits. Some 2.9% of all compounds tested hit in one or more screens of this group.
SMILES,Ins promoter up,Wee1 degr inh,Autophagy mod,b-catenin transl,MT stabilize HCS
COc1ccc(Nc2nc3cc(C)ccc3cc2C#N)c(OC)c1,n,n,+,n,21.2
O=C(CN1CCOCC1)Nc1cc(C(F)(F)F)ccc1Cl,n,n,n,n,n
CCOc1cc(/C=C(/NC(C)=O)C(=O)O)cc(Cl)c1OCc1cccc(Br)c1,n,n,x,n,x
COc1ccc(C(=O)OCC(=O)Nc2ccc([N+](=O)[O-])cc2OC)c(O)c1,n,n,+,n,n
COc1ccc(C2=NOC(C(=O)NCc3ccc(F)cc3)C2)cc1 (stereo not given),n,n,n,65.4,n
COc1ccc(NC(=O)CO/N=C2\CCCc3nonc32)cc1,n,n,n,n,n
CCOC(=O)C1=C(C)NC(C)=C(C(=O)OC)C1c1cccc([N+](=O)[O-])c1 (stereo not given),n,n,n,n,n
O=C(C1CCCN(Cc2ccccc2Br)C1)N1CCCCC1 (stereo not given),n,11,n,n,n
Cc1nn(C)c(Oc2cccc(Cl)c2)c1C(=O)Nc1ccc(F)cc1,x,n,n,x,n
N=c1c2c(ncn1Cc1ccco1)Oc1cc(O)ccc1C2c1ccccc1 (stereo not given),n,n,x,n,x
Cc1cc(C)n(-c2nc3c(c(=O)[nH]c(=O)n3C)n2CC(O)COc2ccc(Cl)cc2Cl)n1 (stereo not given),n,n,+,n,n
COc1ccc(-c2cc(C(F)(F)F)n3nc(C(=O)NCc4ccco4)cc3n2)cc1,n,n,+,n,n
Cc1c(Cc2ccccc2)sc(NC(=O)/C=C/c2cccc3ccccc23)c1C(N)=O,n,n,+,n,18.2
O=C(Nc1ccc(F)cc1)Nc1ccc([N+](=O)[O-])cn1,n,n,+,n,n
O=C(c1ccc([N+](=O)[O-])cc1)N1CCSC1c1cccc(Cl)c1 (stereo not given),n,n,n,x,n
Nc1c(C(=O)NCCN2CCOCC2)c2nc3ccccc3nc2n1CCc1ccccc1F,n,n,+,n,n
CN(C)CCCNS(=O)(=O)c1ccc(N2CCC(c3ccc(Cl)cc3)=N2)cc1,u,n,u,73.3,n
O=C(Nc1cccc([N+](=O)[O-])c1)c1ccc(N2CCCC2=O)cc1,n,n,n,n,n
Cc1ccc(NC(=O)c2cc(N3CCOCC3)nc3ccccc23)cc1,n,n,n,n,24
Cc1cc(Br)ccc1SCC(=O)OCC(=O)NC(C)c1ccccc1 (stereo not given),n,n,n,n,n
CCc1ccc(C2=CC(c3cc(Br)ccc3F)n3ncnc3N2)cc1 (stereo not given),n,n,n,n,30
O=C(N/N=C/c1ccsc1)c1cc(-c2ccncc2)nc2ccccc12,n,n,n,n,13.3
CC[n+]1c(C=C2C=C(C)OC(C)=C2)sc2ccccc21,u,n,+,n,n
Cc1ccc(-c2cc(C(=O)N/N=C/c3c(C)nn(-c4ccccc4)c3C)n[nH]2)s1,n,n,n,122,n
COc1ccc(CCN2C(=NC(C)=O)SC3CS(=O)(=O)CC32)cc1OC (stereo not given),n,n,x,n,x
SMILES,Ins promoter up,Wee1 degr inh,Autophagy mod,b-catenin transl,MT stabilize HCS
Cc1cccc(Nc2nc(-c3ccccn3)cs2)n1,n,n,n,n,n
O=C1CSC(c2cccc([N+](=O)[O-])c2)N1c1ccc(O)cc1 (stereo not given),n,n,n,n,n
CN1OC2C(=O)N(c3ccccc3)C(=O)C2C1c1ccc(F)cc1 (stereo not given),n,16.7,n,n,n
CN(NC1CC(=O)N(c2ccccc2)C1=O)c1ccccc1 (stereo not given),n,11.3,n,n,n
O=C(/C=C/c1ccco1)N1CCN(c2ncccn2)CC1,n,n,n,x,9.8
COc1ccc(O)c(C(=O)CC(=O)c2ccccc2C)c1,n,8.9,n,n,n
CCOc1ccc(OCc2ccc(C(=O)N/N=C(\C)c3ccccn3)cc2)cc1,u,9.6,n,n,n
COc1ccc(-c2cn3cc(Br)cnc3n2)cc1,x,n,n,n,20
CCC(=O)N(c1ccc(C(=O)O)cc1)c1nc(-c2ccc(OC)cc2)c(C)s1,n,n,n,n,n
COc1cc(OC)cc(-n2nnnc2SCC(=O)Nc2ccc(C(C)=O)cc2)c1,x,n,+,x,n
COC(=O)C1C(=O)c2c([nH]c(C(=O)OC3CCCC3)c2C)CC1C (stereo not given),n,n,n,n,n
O=C1NC(=S)SC1=C1CCCC1,n,n,n,x,n
COc1ccccc1C1=Nn2c(COc3ccccc3)nnc2SC1,n,n,n,n,n
N#C/C(=C\c1ccc(N2CCOCC2)o1)c1nc2ccccc2[nH]1,x,n,u,n,n

# From PubChem
